From ChEMBL document CHEMBL4043093, “2-Oxo-3, 4-dihydropyrimido[4, 5-d]pyrimidinyl derivatives as new irreversible pan fibroblast growth factor receptor (FGFR) inhibitors” (Eur J Med Chem, 2017)

Legend:
[1] = target: Rhodopsin kinase GRK7 (Homo sapiens) (UniProt Q8WTQ7); assay: Inhibition of wild-type human full length GRK7 (M1 to L553 residues) expressed in HEK293 cells assessed as residual activity at 1000 nM after 30 mins by Kinomescan method relative to control; assay type: cell-based
How it was run: (§1)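 Single-concentration screen at 1 µM across a 456-kinase KINOMEscan panel. The read-out is Percent Control for each kinase.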

[2] = target: SNF-related serine/threonine-protein kinase (Homo sapiens) (UniProt Q9NRH2); assay: Inhibition of wild-type human partial length SNRK (M1 to E339 residues) expressed in HEK293 cells assessed as residual activity at 1000 nM after 30 mins by Kinomescan method relative to control; assay type: cell-based
[3] = system: NCI-H520; assay: Antiproliferative activity against human FGFR1-amplified NCI-H520 cells after 7 days by SRB assay; details: NCI-H520, 168 h
[4] = target: Transient receptor potential cation channel subfamily M member 6 (Homo sapiens) (UniProt Q9BX84); assay: Inhibition of wild-type human partial length TRPM6 (Q1723 to I1998 residues) expressed in HEK293 cells assessed as residual activity at 1000 nM after 30 mins by Kinomescan method relative to control; assay type: cell-based
[5] = target: Ephrin type-A receptor 4 (Homo sapiens) (UniProt P54764); assay: Inhibition of wild-type human partial length EPHA4 (T601 to R897 residues) expressed in Escherichia coli BL21 assessed as residual activity at 1000 nM after 30 mins by Kinomescan method relative to control
[6] = target: Serine/threonine-protein kinase 16 (Homo sapiens) (UniProt O75716); assay: Inhibition of wild-type human partial length STK16 (G11 to I305 residues) expressed in Escherichia coli BL21 assessed as residual activity at 1000 nM after 30 mins by Kinomescan method relative to control
[7] = target: Tyrosine-protein kinase receptor Tie-1 (Homo sapiens) (UniProt P35590); assay: Inhibition of wild-type human partial length TIE1 (T819 to A1138 residues) expressed in Escherichia coli BL21 assessed as residual activity at 1000 nM after 30 mins by Kinomescan method relative to control
[8] = target: Calcium/calmodulin-dependent protein kinase kinase 1 (Homo sapiens) (UniProt Q8N5S9); assay: Inhibition of wild-type human partial length CAMKK1 (R65 to E414 residues) expressed in Escherichia coli BL21 assessed as residual activity at 1000 nM after 30 mins by Kinomescan method relative to control
[9] = target: Mitogen-activated protein kinase kinase kinase 5 (Homo sapiens) (UniProt Q99683); assay: Inhibition of wild-type human partial length ASK1 (E648 to S964 residues) expressed in Escherichia coli BL21 assessed as residual activity at 1000 nM after 30 mins by Kinomescan method relative to control
[10] = target: Mitogen-activated protein kinase kinase kinase kinase 2 (Homo sapiens) (UniProt Q12851); assay: Inhibition of wild-type human partial length MAP4K2 (M1 to G318 residues) expressed in HEK293 cells assessed as residual activity at 1000 nM after 30 mins by Kinomescan method relative to control; assay type: cell-based
[11] = target: Serine/threonine-protein kinase PAK 2 (Homo sapiens) (UniProt Q13177); assay: Inhibition of wild-type human partial length PAK2 (P151 to R525 residues) expressed in Escherichia coli BL21 assessed as residual activity at 1000 nM after 30 mins by Kinomescan method relative to control
[12] = system: Receptor-type tyrosine-protein kinase FLT3 (Homo sapiens), P36888 [R834Q]; assay: Inhibition of human partial length FLT3 R834Q mutant (V592 to Y969 residues) expressed in HEK293 cells assessed as residual activity at 1000 nM after 30 mins by Kinomescan method relative to control; assay type: cell-based
How it was run: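 KINOMEscan binding panel of 456 kinases, with the test compound at a single concentration of 1 µM. Read-out is Percent Control.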

[13] = target: Mitogen-activated protein kinase kinase kinase kinase 1 (Homo sapiens) (UniProt Q92918); assay: Inhibition of wild-type human full length HPK1 (M1 to R799 residues) expressed in Escherichia coli BL21 assessed as residual activity at 1000 nM after 30 mins by Kinomescan method relative to control; how it was run: as §1
[14] = target: Cyclin-dependent kinase 11B (Homo sapiens) (UniProt P21127); assay: Inhibition of wild-type human partial length CDC2L1 (P353 to G692 residues) expressed in Escherichia coli BL21 assessed as residual activity at 1000 nM after 30 mins by Kinomescan method relative to control
[15] = target: Mitogen-activated protein kinase kinase kinase 2 (Homo sapiens) (UniProt Q9Y2U5); assay: Inhibition of wild-type human partial length MAP3K2 (S315 to H619 residues) expressed in HEK293 cells assessed as residual activity at 1000 nM after 30 mins by Kinomescan method relative to control; assay type: cell-based
[16] = target: Serine/threonine-protein kinase PLK3 (Homo sapiens) (UniProt Q9H4B4); assay: Inhibition of wild-type human partial length PLK3 (A42 to L334 residues) expressed in HEK293 cells assessed as residual activity at 1000 nM after 30 mins by Kinomescan method relative to control; assay type: cell-based
[17] = target: Casein kinase I isoform gamma-1 (Homo sapiens) (UniProt Q9HCP0); assay: Inhibition of wild-type human partial length CSNK1G1 (T15 to S353 residues) expressed in Escherichia coli BL21 assessed as residual activity at 1000 nM after 30 mins by Kinomescan method relative to control
[18] = target: Protein-tyrosine kinase 2-beta (Homo sapiens) (UniProt Q14289); assay: Inhibition of wild-type human full length PYK2 (M1 to E967 residues) expressed in Escherichia coli BL21 assessed as residual activity at 1000 nM after 30 mins by Kinomescan method relative to control
How it was run: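 Single-concentration screen at 1 µM against a 456-kinase panel (KINOMEscan). Read-out is Percent Control for each kinase. Across the 403 non-mutant kinases, an S(35) selectivity score was derived as the fraction of kinases with Percent Control < 35.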

[19] = target: Macrophage colony-stimulating factor 1 receptor (Homo sapiens) (UniProt P07333); assay: Inhibition of wild-type human partial length CSF1R (I564 to S939 residues) expressed in Escherichia coli BL21 assessed as residual activity at 1000 nM after 30 mins by Kinomescan method relative to control
[20] = target: Serine/threonine-protein kinase PAK 4 (Homo sapiens) (UniProt O96013); assay: Inhibition of wild-type human partial length PAK4 (Q144 to R438 residues) expressed in Escherichia coli BL21 assessed as residual activity at 1000 nM after 30 mins by Kinomescan method relative to control
[21] = target: Casein kinase II subunit alpha' (Homo sapiens) (UniProt P19784); assay: Inhibition of wild-type human full length CSNK2A2 (M1 to R350 residues) expressed in HEK293 cells assessed as residual activity at 1000 nM after 30 mins by Kinomescan method relative to control; assay type: cell-based
How it was run: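 Single-point screen at a fixed 1 µM, run within a 456-kinase DiscoveRx KINOMEscan panel. Each kinase's read-out is Percent Control, i.e. signal relative to a control without compound. Hits were scored by a Percent Control < 35 cut-off, and an S(35) selectivity score was calculated across the non-mutant kinases.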

## COc1cc(OC)c(Cl)c(N2Cc3cnc(Nc4ccc(F)cc4)nc3N(C3CCN(C(=O)/C=C/CN(C)C)CC3)C2=O)c1Cl
[1]
  Activity: 99%
[2]
  Activity: 100%
[3]
  IC50: 8.69 nM
[4]
  Activity: 100%
[5]
  Activity: 100%
[6]
  Activity: 100%
[7]
  Activity: 19%
[8]
  Activity: 93%
[9]
  Activity: 100%
[10]
  Activity: 100%
[11]
  Activity: 100%
[12]
  Activity: 96%
[13]
  Activity: 32%
[14]
  Activity: 100%
[15]
  Activity: 0.8%
[16]
  Activity: 99%
[17]
  Activity: 82%
[18]
  Activity: 91%
[19]
  Activity: 0.4%
[20]
  Activity: 100%
[21]
  Activity: 100%
